What was measured:
Format in all cases: functional
Aorta [1] = assay: Vasorelaxant activity in rat aortic strips assessed as inhibition of noradrenaline-induced vasoconstriction at 20 umol/l; parameters: scale not given: the % may be the effect or the level left
Mus musculus [2] = assay: Analgesic activity in ICR mouse assessed as pain threshold variation at 0.13 mmol/kg, ip after 120 mins by tail flick test
How it was run: (§1)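 Male ICR mice (25 2 g), 12/12 light/dark cycle, 21 2 °C, acclimated one day. Single ip injection in 0.2 ml saline with 0.01 ml DMSO and 0.02 ml Tween 80. Tail-flick pain threshold measured before dosing (BPT) and at 30 min intervals for 150 min. PTV = (post-dose threshold − BPT)/BPT, averaged per animal. Saline controls; ANOVA, p < 0.05.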

Mus musculus [3] = assay: Effect on bleeding time in ICR mouse tail at 1.3 mmol/kg, ip after 60 mins
How it was run: (§2)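 Mice given 1.30 mmol/kg body weight. Tail bleeding time measured before dosing and at 5, 15, 30 and 60 min after dosing. Saline as vehicle control.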

Mus musculus [4] = assay: Effect on bleeding time in ICR mouse tail at 1.3 mmol/kg, ip after 30 mins; how it was run: as §2
Mus musculus [5] = assay: Analgesic activity in ICR mouse assessed as pain threshold variation at 0.13 mmol/kg, ip after 90 mins by tail flick test; how it was run: as §1
Mus musculus [6] = assay: Analgesic activity in ICR mouse assessed as pain threshold variation at 0.13 mmol/kg, ip after 60 mins by tail flick test; how it was run: as §1
Mus musculus [7] = assay: Effect on bleeding time in ICR mouse tail at 1.3 mmol/kg, ip after 15 mins; how it was run: as §2
Aorta [8] = assay: Vasorelaxant activity in rat aortic strips assessed as inhibition of noradrenaline-induced vasoconstriction at 100 umol/l; parameters: scale not given: the % may be the effect or the level left
Mus musculus [9] = assay: Effect on bleeding time in ICR mouse tail at 1.3 mmol/kg, ip after 5 mins; how it was run: as §2
Mus musculus [10] = assay: Analgesic activity in ICR mouse assessed as pain threshold variation at 0.13 mmol/kg, ip after 150 mins by tail flick test; how it was run: as §1
Aorta [11] = assay: Vasorelaxant activity in rat aortic strips assessed as inhibition of noradrenaline-induced vasoconstriction at 500 umol/l; parameters: scale not given: the % may be the effect or the level left
Mus musculus [12] = assay: Analgesic activity in ICR mouse assessed as pain threshold variation at 0.13 mmol/kg, ip after 30 mins by tail flick test; how it was run: as §1

| Compound | Activity (Aorta [1]) | Activity (Mus musculus [2]) | TIME (Mus musculus [3]) | TIME (Mus musculus [4]) | Activity (Mus musculus [5]) | Activity (Mus musculus [6]) | TIME (Mus musculus [7]) | Activity (Aorta [8]) | TIME (Mus musculus [9]) | Activity (Mus musculus [10]) | Activity (Aorta [11]) | Activity (Mus musculus [12]) | Time (Mus musculus [3]) | Time (Mus musculus [4]) | Time (Mus musculus [7]) | Time (Mus musculus [9]) |
| --- | --- | --- | --- | --- | --- | --- | --- | --- | --- | --- | --- | --- | --- | --- | --- | --- |
| CC1(C)N=C(c2ccc([N+](=O)[O-])cc2)N([O])C1(C)C | 7.36% | 35.9 | 0.033 h | 0.0329 h | 58 | 60.5 | 0.0331 h | 24.4% | 0.0332 h | 52.3 | 36.5% | 56.5 | – | – | – | – |
| COc1cc(C2=NC(C)(C)C(C)(C)N2[O])ccc1O | 5.98% | 43.2 | 0.0329 h | 0.0327 h | 66.3 | 42.9 | 0.0323 h | 6.09% | 0.0327 h | 40.9 | 6.55% | 54.2 | – | – | – | – |
| COc1ccc(C2=NC(C)(C)C(C)(C)N2[O])cc1OC | 6.66% | 78.4 | 0.0335 h | 0.0332 h | 59.5 | 60.2 | 0.033 h | 22.3% | 0.0329 h | 55.6 | 33.7% | 44.9 | – | – | – | – |
| CC1(C)N=C(c2ccc(Br)cc2)N([O])C1(C)C | 6.89% | 60 | 0.0326 h | 0.0324 h | 59.8 | 35.6 | 0.0326 h | 23% | 0.0324 h | 76.5 | 34.8% | 41.3 | – | – | – | – |
| CC1(C)N=C(c2ccccc2)N(O)C1(C)C | 5.44% | 32.14 | – | – | 34 | 36.99 | – | 11.04% | – | 33.48 | 17.25% | 40.6 | 118.2 s | 119.3 s | 117.4 s | 118.2 s |
| COc1ccc(C2=NC(C)(C)C(C)(C)N2[O])c(OC)c1 | 7.33% | 71.2 | 0.0328 h | 0.0327 h | 62.5 | 59.7 | 0.0324 h | 24% | 0.0331 h | 32.4 | 37.1% | 42 | – | – | – | – |
| CC1(C)N=C(c2cccc([N+](=O)[O-])c2)N([O])C1(C)C | 6.72% | 43.5 | 0.0328 h | 0.0327 h | 47.4 | 66.4 | 0.0324 h | 22.1% | 0.0329 h | 41.8 | 34.3% | 49.8 | – | – | – | – |
| CC1(C)N=C(c2ccc(Cl)cc2Cl)N([O])C1(C)C | 6.86% | 30.5 | 0.0327 h | 0.0326 h | 48.4 | 63.3 | 0.033 h | 23% | 0.0329 h | 14.8 | 34.8% | 39.6 | – | – | – | – |
| Cc1ccc(C2=NC(C)(C)C(C)(C)N2[O])cc1 | 7% | 35.2 | 0.0328 h | 0.0328 h | 43.7 | 53.6 | 0.0324 h | 20% | 0.0327 h | 25.5 | 31.8% | 40.2 | – | – | – | – |
| CC1(C)N=C(c2ccc3c(c2)OCO3)N([O])C1(C)C | 8.1% | 58.3 | 0.0324 h | 0.0328 h | 74 | 65 | 0.0324 h | 24.5% | 0.0326 h | 25.4 | 37.4% | 52.8 | – | – | – | – |
| CC1(C)N=C(c2ccc(Cl)c(Cl)c2)N([O])C1(C)C | 6.74% | 28.8 | 0.033 h | 0.0331 h | 55.7 | 72.8 | 0.0331 h | 22.7% | 0.0334 h | 27 | 34.4% | 50.6 | – | – | – | – |
| CC1(C)N=C(c2ccc(O)cc2)N([O])C1(C)C | 5.36% | 55.5 | 0.0327 h | 0.0326 h | 75.9 | 70.8 | 0.0325 h | 7.66% | 0.0328 h | 29.9 | 8.71% | 55.7 | – | – | – | – |
| CC1(C)N=C(c2ccccc2O)N([O])C1(C)C | 6.01% | 70.2 | 0.0324 h | 0.0325 h | 64.2 | 45.4 | 0.0329 h | 13.4% | 0.0324 h | 62.2 | 20.3% | 48.6 | – | – | – | – |
| CC1(C)N=C(c2ccc(Cl)cc2)N([O])C1(C)C | 7.19% | 50.8 | 0.0326 h | 0.0328 h | 61.7 | 66.3 | 0.0326 h | 23.8% | 0.0331 h | 84.5 | 36.6% | 59.3 | – | – | – | – |
| CN(C)c1ccc(C2=NC(C)(C)C(C)(C)N2[O])cc1 | 8.02% | 34.3 | 0.0327 h | 0.0329 h | 36.2 | 35.5 | 0.033 h | 26% | 0.0331 h | 27.9 | 40% | 30.4 | – | – | – | – |
| COc1ccc(C2=NC(C)(C)C(C)(C)N2[O])cc1O | 5.36% | 56.4 | 0.0326 h | 0.0328 h | 48.4 | 48.2 | 0.0325 h | 11% | 0.0326 h | 59.8 | 16.6% | 33.1 | – | – | – | – |
| CC1(C)N=C(c2ccccc2[N+](=O)[O-])N([O])C1(C)C | 6.98% | 23.4 | 0.0324 h | 0.0326 h | 57.2 | 66.9 | 0.0327 h | 20.4% | 0.0326 h | 19.7 | 35.6% | 38.4 | – | – | – | – |
